Values after ≈ are worked out from the molar mass of the structure shown.
What was measured:
Staphylococcus aureus [1] = assay: Antibacterial activity against Staphylococcus aureus ATCC 25923 after 24 hrs by broth dilution technique; type: functional; settings: ATCC 25923, 24 h
Procedure, shortened: (§1)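 MIC by broth dilution in nutrient broth with logarithmic serial twofold dilutions of compound. Inoculum approx. 5×10^5 c.f.u actively dividing bacteria. Incubated 24 h at 37 °C, growth monitored visually and spectrophotometrically. MIC taken as the lowest concentration (highest dilution) arresting growth. Ciprofloxacin reference.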

Staphylococcus aureus [2] = assay: Antibacterial activity against Staphylococcus aureus ATCC 25923 assessed as inhibition zone diameter after 24 hrs […]; type: functional
Procedure, shortened: (§2)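 Disc diffusion on nutrient agar. Inoculum 1-2 × 10^7 c.f.u/ml (0.5 McFarland) spread over the plate surface. Sterile 6.25 mm filter-paper discs soaked in a known concentration of compound. Solvent and growth controls included. Plates incubated inverted 24 h at 37 °C, then inhibition zone diameter measured in mm. Ciprofloxacin reference.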

Escherichia coli = assay: Antibacterial activity against Escherichia coli ATCC 25922 after 24 hrs by broth dilution technique; type: functional; settings: ATCC 25922, 24 h; procedure, shortened: as §1
Pseudomonas aeruginosa [3] = assay: Antibacterial activity against Pseudomonas aeruginosa ATCC 27853 after 24 hrs by broth dilution technique; type: functional; settings: ATCC 27853, 24 h; procedure, shortened: as §1
Pseudomonas aeruginosa [4] = assay: Antibacterial activity against Pseudomonas aeruginosa ATCC 27853 assessed as inhibition zone diameter after 24 hrs […]; type: functional; procedure, shortened: as §2
Klebsiella pneumoniae [5] = assay: Antibacterial activity against Klebsiella pneumoniae after 24 hrs by broth dilution technique; type: functional; procedure, shortened: as §1
Klebsiella pneumoniae [6] = assay: Antibacterial activity against Klebsiella pneumoniae assessed as inhibition zone diameter after 24 hrs […]; type: functional; procedure, shortened: as §2
Streptococcus pyogenes [7] = assay: Antibacterial activity against Streptococcus pyogenes after 24 hrs by broth dilution technique; type: functional; procedure, shortened: as §1
Candida albicans [8] = assay: Antifungal activity against Candida albicans after 48 hrs […]; type: functional
Candida albicans [9] = assay: Antifungal activity against Candida albicans assessed as inhibition zone diameter […] by agar dilution method; type: functional
Procedure, shortened: (§3)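 Compounds in DMSO placed in punched wells on Sabouraud agar (peptone, glucose, agar, pH 5.7) lawned with saline spore suspension. Plates pre-dried 1 h at 37 °C. Controls in triplicate, incubation at 37 °C for 3-4 days, then inhibition zone diameter read in mm. Amphotericin B reference.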

Aspergillus flavus [10] = assay: Antifungal activity against Aspergillus flavus after 48 hrs […]; type: functional
Aspergillus flavus [11] = assay: Antifungal activity against Aspergillus flavus assessed as inhibition zone diameter […] by agar dilution method; type: functional; procedure, shortened: as §3
Aspergillus fumigatus [12] = assay: Antifungal activity against Aspergillus fumigatus after 48 hrs […]; type: functional
Aspergillus fumigatus [13] = assay: Antifungal activity against Aspergillus fumigatus assessed as inhibition zone diameter […] by agar dilution method; type: functional; procedure, shortened: as §3
[14] = test system: Trichophyton mentagrophytes; assay: Antifungal activity against Trichophyton mentagrophytes after 48 hrs […]; type: functional
[15] = test system: Trichophyton mentagrophytes; assay: Antifungal activity against Trichophyton mentagrophytes assessed as inhibition zone diameter […] by agar dilution method; type: functional; procedure, shortened: as §3
Talaromyces marneffei [16] = assay: Antifungal activity against Penicillium marneffei after 48 hrs […]; type: functional
Talaromyces marneffei [17] = assay: Antifungal activity against Penicillium marneffei assessed as inhibition zone diameter […] by agar dilution method; type: functional; procedure, shortened: as §3
Streptococcus pyogenes [18] = assay: Antibacterial activity against Streptococcus pyogenes assessed as inhibition zone diameter after 24 hrs by disc diffusion method

| Compound | MIC (Staphylococcus aureus [1]) [µg/mL] | MIC (Escherichia coli) [µg/mL] | MIC (Pseudomonas aeruginosa [3]) [µg/mL] | MIC (Klebsiella pneumoniae [5]) [µg/mL] | MIC (Streptococcus pyogenes [7]) [µg/mL] | MIC (Candida albicans [8]) [µg/mL] | MIC (Aspergillus flavus [10]) [µg/mL] | MIC (Aspergillus fumigatus [12]) [µg/mL] | MIC [14] [µg/mL] | MIC (Talaromyces marneffei [16]) [µg/mL] | inhibition zone (IZ) (Staphylococcus aureus [2]) [mm] | inhibition zone (IZ) (Pseudomonas aeruginosa [4]) [mm] | inhibition zone (IZ) (Klebsiella pneumoniae [6]) [mm] | inhibition zone (IZ) (Candida albicans [9]) [mm] | inhibition zone (IZ) (Aspergillus flavus [11]) [mm] | inhibition zone (IZ) (Aspergillus fumigatus [13]) [mm] | inhibition zone (IZ) [15] [mm] | inhibition zone (IZ) (Talaromyces marneffei [17]) [mm] | inhibition zone (IZ) (Streptococcus pyogenes [18]) [mm] |
| --- | --- | --- | --- | --- | --- | --- | --- | --- | --- | --- | --- | --- | --- | --- | --- | --- | --- | --- | --- |
| Fc1cc(-c2nnc3n2N=C(Nc2cc(Cl)c(Cl)cc2Cl)CS3)c(Cl)cc1Cl | 6.25 (≈ 12.6 µM) | 6.25 (≈ 12.6 µM) | 6.25 (≈ 12.6 µM) | 6.25 (≈ 12.6 µM) | 6.25 (≈ 12.6 µM) | 6.25 (≈ 12.6 µM) | 6.25 (≈ 12.6 µM) | 6.25 (≈ 12.6 µM) | 6.25 (≈ 12.6 µM) | 6.25 (≈ 12.6 µM) | 24 | 32 | 20 | 20 | 23 | 19 | 18 | 24 | 23 |
| Nn1c(SCC(=O)Nc2ccccc2C(F)(F)F)nnc1-c1cc(F)c(Cl)cc1Cl | 6.25 (≈ 13 µM) | 6.25 (≈ 13 µM) | 6.25 (≈ 13 µM) | 6.25 (≈ 13 µM) | 6.25 (≈ 13 µM) | 6.25 (≈ 13 µM) | 6.25 (≈ 13 µM) | 6.25 (≈ 13 µM) | 6.25 (≈ 13 µM) | 6.25 (≈ 13 µM) | 25 | 29 | 20 | 19 | 21 | 19 | 18 | 22 | 22 |
| Cc1cccc(NC(=O)CSc2nnc(-c3cc(F)c(Cl)cc3Cl)n2N)c1C | 6.25 (≈ 14.2 µM) | 12.5 (≈ 28.4 µM) | 12.5 (≈ 28.4 µM) | 12.5 (≈ 28.4 µM) | 6.25 (≈ 14.2 µM) | 6.25 (≈ 14.2 µM) | 12.5 (≈ 28.4 µM) | 6.25 (≈ 14.2 µM) | 6.25 (≈ 14.2 µM) | 12.5 (≈ 28.4 µM) | 20 | 20 | 17 | 18 | 15 | 20 | 16 | 15 | 24 |
| Cc1cccc(C)c1NC1=Nn2c(nnc2-c2cc(F)c(Cl)cc2Cl)SC1 | 6.25 (≈ 14.8 µM) | 12.5 (≈ 29.6 µM) | 6.25 (≈ 14.8 µM) | 12.5 (≈ 29.6 µM) | 6.25 (≈ 14.8 µM) | 12.5 (≈ 29.6 µM) | 6.25 (≈ 14.8 µM) | 25 (≈ 59.2 µM) | 6.25 (≈ 14.8 µM) | 12.5 (≈ 29.6 µM) | 23 | 15 | 12 | 15 | 24 | 10 | 19 | 12 | 21 |
| Fc1cc(-c2nnc3n2N=C(Nc2ccc(Cl)cc2)CS3)c(Cl)cc1Cl | 6.25 (≈ 14.6 µM) | 6.25 (≈ 14.6 µM) | 6.25 (≈ 14.6 µM) | 6.25 (≈ 14.6 µM) | 6.25 (≈ 14.6 µM) | 6.25 (≈ 14.6 µM) | 6.25 (≈ 14.6 µM) | 6.25 (≈ 14.6 µM) | 12.5 (≈ 29.2 µM) | 12.5 (≈ 29.2 µM) | 24 | 32 | 20 | 16 | 20 | 18 | 11 | 15 | 25 |
| Cc1ccc(NC2=Nn3c(nnc3-c3cc(F)c(Cl)cc3Cl)SC2)cc1 | 6.25 (≈ 15.3 µM) | 6.25 (≈ 15.3 µM) | 6.25 (≈ 15.3 µM) | 6.25 (≈ 15.3 µM) | 6.25 (≈ 15.3 µM) | 6.25 (≈ 15.3 µM) | 6.25 (≈ 15.3 µM) | 6.25 (≈ 15.3 µM) | 6.25 (≈ 15.3 µM) | 6.25 (≈ 15.3 µM) | 21 | 29 | 21 | 18 | 19 | 20 | 17 | 23 | 23 |
| Fc1cc(-c2nnc3n2N=C(Nc2ccccc2C(F)(F)F)CS3)c(Cl)cc1Cl | 6.25 (≈ 13.5 µM) | 6.25 (≈ 13.5 µM) | 6.25 (≈ 13.5 µM) | 6.25 (≈ 13.5 µM) | 6.25 (≈ 13.5 µM) | 6.25 (≈ 13.5 µM) | 6.25 (≈ 13.5 µM) | 6.25 (≈ 13.5 µM) | 6.25 (≈ 13.5 µM) | 6.25 (≈ 13.5 µM) | 22 | 30 | 21 | 18 | 21 | 21 | 17 | 21 | 23 |

Further lines, with some results ahead:

| MIC (Staphylococcus aureus [1]) [µg/mL] | MIC (Escherichia coli) [µg/mL] | MIC (Pseudomonas aeruginosa [3]) [µg/mL] | MIC (Klebsiella pneumoniae [5]) [µg/mL] | MIC (Streptococcus pyogenes [7]) [µg/mL] | MIC (Candida albicans [8]) [µg/mL] | MIC (Aspergillus flavus [10]) [µg/mL] | MIC (Aspergillus fumigatus [12]) [µg/mL] | MIC [14] [µg/mL] | MIC (Talaromyces marneffei [16]) [µg/mL] | Compound | inhibition zone (IZ) (Staphylococcus aureus [2]) [mm] | inhibition zone (IZ) (Pseudomonas aeruginosa [4]) [mm] | inhibition zone (IZ) (Klebsiella pneumoniae [6]) [mm] | inhibition zone (IZ) (Candida albicans [9]) [mm] | inhibition zone (IZ) (Aspergillus flavus [11]) [mm] | inhibition zone (IZ) (Aspergillus fumigatus [13]) [mm] | inhibition zone (IZ) [15] [mm] | inhibition zone (IZ) (Talaromyces marneffei [17]) [mm] | inhibition zone (IZ) (Streptococcus pyogenes [18]) [mm] |
| --- | --- | --- | --- | --- | --- | --- | --- | --- | --- | --- | --- | --- | --- | --- | --- | --- | --- | --- | --- |
| 6.25 (≈ 14.7 µM) | 6.25 (≈ 14.7 µM) | 6.25 (≈ 14.7 µM) | 6.25 (≈ 14.7 µM) | 6.25 (≈ 14.7 µM) | 6.25 (≈ 14.7 µM) | 6.25 (≈ 14.7 µM) | 6.25 (≈ 14.7 µM) | 6.25 (≈ 14.7 µM) | 6.25 (≈ 14.7 µM) | Cc1ccc(NC(=O)CSc2nnc(-c3cc(F)c(Cl)cc3Cl)n2N)cc1 | 25 | 31 | 20 | 18 | 22 | 20 | 18 | 23 | 22 |
| 6.25 (≈ 13.4 µM) | 6.25 (≈ 13.4 µM) | 6.25 (≈ 13.4 µM) | 6.25 (≈ 13.4 µM) | 6.25 (≈ 13.4 µM) | 12.5 (≈ 26.9 µM) | 25 (≈ 53.8 µM) | 12.5 (≈ 26.9 µM) | 12.5 (≈ 26.9 µM) | 6.25 (≈ 13.4 µM) | Nn1c(SCC(=O)Nc2ccc(F)c(Cl)c2)nnc1-c1cc(F)c(Cl)cc1Cl | 24 | 31 | 20 | 15 | 8 | 16 | 11 | 20 | 23 |
| 12.5 (≈ 28 µM) | 12.5 (≈ 28 µM) | 12.5 (≈ 28 µM) | 12.5 (≈ 28 µM) | 25 (≈ 56 µM) | 12.5 (≈ 28 µM) | 25 (≈ 56 µM) | 12.5 (≈ 28 µM) | 25 (≈ 56 µM) | 12.5 (≈ 28 µM) | Nn1c(SCC(=O)Nc2ccc(Cl)cc2)nnc1-c1cc(F)c(Cl)cc1Cl | 17 | 18 | 12 | 12 | 10 | 15 | 8 | 17 | 10 |
| 6.25 (≈ 14.2 µM) | 6.25 (≈ 14.2 µM) | 6.25 (≈ 14.2 µM) | 25 (≈ 56.8 µM) | 6.25 (≈ 14.2 µM) | 12.5 (≈ 28.4 µM) | 25 (≈ 56.8 µM) | 25 (≈ 56.8 µM) | 6.25 (≈ 14.2 µM) | 25 (≈ 56.8 µM) | Cc1ccc(NC(=O)CSc2nnc(-c3cc(F)c(Cl)cc3Cl)n2N)c(C)c1 | 17 | 30 | 10 | 14 | 10 | 8 | 12 | 9 | 18 |
| 6.25 (≈ 12.1 µM) | 6.25 (≈ 12.1 µM) | 6.25 (≈ 12.1 µM) | 6.25 (≈ 12.1 µM) | 6.25 (≈ 12.1 µM) | 6.25 (≈ 12.1 µM) | 6.25 (≈ 12.1 µM) | 6.25 (≈ 12.1 µM) | 6.25 (≈ 12.1 µM) | 6.25 (≈ 12.1 µM) | Nn1c(SCC(=O)Nc2cc(Cl)c(Cl)cc2Cl)nnc1-c1cc(F)c(Cl)cc1Cl | 22 | 30 | 21 | 20 | 25 | 21 | 19 | 23 | 25 |
| 6.25 (≈ 13 µM) | 12.5 (≈ 26 µM) | 12.5 (≈ 26 µM) | 6.25 (≈ 13 µM) | 6.25 (≈ 13 µM) | 12.5 (≈ 26 µM) | 6.25 (≈ 13 µM) | 12.5 (≈ 26 µM) | 25 (≈ 52 µM) | 12.5 (≈ 26 µM) | Nn1c(SCC(=O)Nc2c(Cl)cccc2Cl)nnc1-c1cc(F)c(Cl)cc1Cl | 18 | 23 | 21 | 12 | 17 | 15 | 10 | 13 | 19 |

Source: ChEMBL document CHEMBL1149770, “Synthesis and antimicrobial studies of novel dichlorofluorophenyl containing aminotriazolothiadiazines” (2008)
